According to ChEMBL document CHEMBL1128497, “Synthesis and in vitro and in vivo antitumor activity of a series of trans platinum antitumor complexes” (J Med Chem, 1995):
“And” between values parts separate entries of the source, which are not always exact repeats. Identical values can stand only once.

What was measured:
SK-OV-3 = assay: In vitro antitumor activity against SK-OV-3 cell line.; type: functional, cell-based, Homo sapiens
Summary of the method: (§1)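 Human ovarian carcinoma monolayers were grown in DMEM with 10% FCS, insulin and hydrocortisone under 10% CO2. Cells were seeded at 5 × 10^3–1 × 10^4 per well and left to attach overnight. Drugs were freshly dissolved in 0.9% saline (1 mM or 500 μM stocks) and added to quadruplicate wells for 96 h. Cell mass was read by SRB staining. IC50 values are means of at least two experiments.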

41M [1] = assay: In vitro antitumor activity against 41McisR cell line.; type: functional, cell-based, Homo sapiens; summary of the method: as §1
CH1 [2] = assay: In vitro antitumor activity against CH1cisR cell line.; type: functional, cell-based, Homo sapiens; summary of the method: as §1
41M [3] = assay: In vitro antitumor activity against 41M cell line.; type: functional, cell-based, Homo sapiens; summary of the method: as §1
[4] = In vivo antitumor activity by i.p. administration against murine ADJ/PC6 (sc) plasmacytoma.; type: ADME, organism-based; conditions: mouse, ip
Mus musculus = assay: In Vivo Antitumor activity by ip administration against Murine ADJ/PC6 (sc) Plasmacytoma in mice; type: functional, organism-based; conditions: Plasma
Summary of the method: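 ADJ/PC6 plasmacytoma (or its cisplatin-resistant subline) was implanted sc as 1 mm3 fragments. On day 20 mice received a single ip injection of drug as a sonicated suspension in arachis oil, at halving doses. Ten days later tumors were dissected and weighed against controls. […] Therapeutic index is MTD/ED90, alongside LD50.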

A2780 [5] = assay: In vitro antitumor activity against A2780 cell line.; type: functional, cell-based, Homo sapiens; summary of the method: as §1
A2780 [6] = assay: In vitro antitumor activity against A2780cisR cell line.; type: functional, cell-based, Homo sapiens; summary of the method: as §1
CH1 [7] = assay: In vitro antitumor activity against CH1 cell line.; type: functional, cell-based, Homo sapiens; summary of the method: as §1
A2780 [8] = assay: Resistant factor determined between IC50 of resistant line to that of parental A2780 cell line; type: functional, cell-based; conditions: Homo sapiens
Summary of the method: (§2)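 Resistance factor is the IC50 in the cisplatin-resistant subline divided by the IC50 in its parent line. IC50s came from a 96 h SRB cytotoxicity assay run in quadruplicate wells.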

CH1 [9] = assay: Resistant factor, determined between IC50 of resistant line to that of CHcisR cell line; type: functional, cell-based; conditions: Homo sapiens; CH1cisR; summary of the method: as §2
41M [10] = assay: Resistant factor was determined between IC50 of cisplatin-resistant human tumor cell lines to that of […] cell line; type: functional, cell-based; summary of the method: as §2

Row | IC50 (SK-OV-3) | IC50 (41M [1]) | IC50 (CH1 [2]) | IC50 (41M [3]) | IC50 (A2780 [5]) | IC50 (A2780 [6]) | IC50 (CH1 [7]) | Substance | LD50 [4] | ED90 (Mus musculus) | RF (A2780 [8]) | RF (CH1 [9]) | RF (41M [10])
1 |  |  |  |  |  |  |  | AMMONIO(DICHLORO)PLATINUM(CYCLOHEXYL)AMMONIUM [listing 2 of 2 here] |  | 1.4 mg/kg |  |  | 
2 |  |  |  |  |  |  |  | AMMONIO(DICHLORO)[DI(METHYLCARBONYLOXY)]PLATINUM(CYCLOHEXYL)AMMONIUM [listing 2 of 2 here] |  |  | 10 | 1.4 | 0.9
3 | 7.1 µM | 4.1 µM | 4.4 µM | 4.5 µM | 2.3 µM | 4.8 µM | 4 µM | Trans-Amminedichloro hexylamine platinium (II) [listing 1 of 2 here] |  |  |  |  | 
4 |  |  |  |  |  |  |  | Trans-Amminedichloro hexylamine platinium (II) [listing 2 of 2 here] |  |  | 2.1 | 1.1 | 0.9
5 | 10 µM | 1.7 µM | 4.7 µM | 2.4 µM | 1.3 µM | 4.6 µM | 4.3 µM | Trans-Amminedichloro(cycloheptylamine)platinium (II) [listing 1 of 2 here] |  |  |  |  | 
6 |  |  |  |  |  |  |  | Trans-Amminedichloro(cycloheptylamine)platinium (II) [listing 2 of 2 here] |  |  | 3.4 | 1.1 | 0.7
7 | > 50 µM | > 50 µM | > 50 µM | > 50 µM | > 50 µM | > 50 µM | > 50 µM | Trans-Amminedichloro(diethylamine)platinium (II) |  |  |  |  | 
8 | 1.5 µM | 1.2 µM | 0.43 µM | 0.49 µM | 0.4 µM | 1.4 µM | 0.21 µM | trans-(1-Aminoadamantane)Amminedichloro-platinium (II) [listing 1 of 2 here] |  |  |  |  | 
9 |  |  |  |  |  |  |  | trans-(1-Aminoadamantane)Amminedichloro-platinium (II) [listing 2 of 2 here] |  |  | 3.6 | 2 | 2.4
10 | 11.5 µM | 3.2 µM | 5 µM | 4 µM | 1.9 µM | 5.4 µM | 4 µM | trans-Amminedibromo (cyclohexylamine)-platinium (II) [listing 1 of 2 here] |  |  |  |  | 
11 |  |  |  |  |  |  |  | trans-Amminedibromo (cyclohexylamine)-platinium (II) [listing 2 of 2 here] |  |  | 2.8 | 1.2 | 0.8
12 |  |  |  |  |  |  |  | trans-Amminedichloro(N-methylcyclohexylamine)-platinium (II) [listing 2 of 2 here] |  |  | 7.8 | 2.8 | 0.6
13 | > 50 µM | > 50 µM | > 50 µM | > 50 µM | 26 µM | > 50 µM | > 50 µM | trans-Amminedichloro(quinuclidine)platinium (II) |  |  |  |  | 
14 | 9.3 µM | 4.1 µM | 4.7 µM | 3.1 µM | 1.5 µM | 5.3 µM | 3.9 µM | trans-Amminetetrachloro(cyclohexylamine)-platinium (IV) [listing 1 of 2 here] |  |  |  |  | 
15 |  |  |  |  |  |  |  | trans-Amminetetrachloro(cyclohexylamine)-platinium (IV) [listing 2 of 2 here] |  |  | 3.4 | 1.2 | 1.3
16 |  |  |  |  |  |  |  | trans-Amminetetrachloro(pyridine)-platinium (IV) [listing 2 of 2 here] |  |  | 1.7 | 1 | 0.8
17 | 29 µM | 16 µM | 15.5 µM | 16.5 µM | 14 µM | 16 µM | 15.5 µM | trans-Amminetetrachloro(quinuclidine)-platinium (IV) |  |  |  |  | 
18 | 2.5 µM | 1.2 µM | 0.6 µM | 0.8 µM | 0.8 µM | 3.2 µM | 0.55 µM | trans-a,f-Dichloro-b,d-bis(cyclohexylamine)-c,e-dihydroxo-platinium (IV) |  |  |  |  | 
19 | 45 µM | 13.3 µM | 14 µM | 9.4 µM | 4.5 µM | 26.5 µM | 10.3 µM | trans-a-Ammine-b,d-dichloro-c,e-dihydrooxy-f-(ethylamine)-platinium (IV) [listing 1 of 2 here] |  |  |  |  | 
20 |  |  |  |  |  |  |  | trans-a-Ammine-b,d-dichloro-c,e-dihydrooxy-f-(ethylamine)-platinium (IV) [listing 2 of 2 here] |  |  | 5.9 | 1.4 | 1.4
21 | 27 µM | 9.5 µM | 14.3 µM | 14.4 µM | 3.2 µM | 16 µM | 10.2 µM | trans-a-Ammine-b,d-dichloro-c,e-dihydroxo-f-(quinuclidine)-platinium (IV) [listing 1 of 2 here] |  |  |  |  | 
22 |  |  |  |  |  |  |  | trans-a-Ammine-b,d-dichloro-c,e-dihydroxo-f-(quinuclidine)-platinium (IV) [listing 2 of 2 here] |  |  | 5 | 1.4 | 0.7
23 | 12.1 µM | 0.76 µM | 4.5 µM | 1.8 µM | 1.9 µM | 11.6 µM | 3.3 µM | trans-a-Ammine-b,d-dichloro-c,e-dihydroxy-f-(diethylamine)-platinium (IV) [listing 1 of 2 here] |  |  |  |  | 
24 |  |  |  |  |  |  |  | trans-a-Ammine-b,d-dichloro-c,e-dihydroxy-f-(diethylamine)-platinium (IV) [listing 2 of 2 here] |  |  | 6.2 | 1.4 | 0.4
25 | 19 µM | 4.3 µM | 5.6 µM | 6.2 µM | 3.2 µM | 10.6 µM | 4.6 µM | trans-a-ammine-b,d-dichloro-f-(cyclohexylamine)-c,e-bis-(ethylcarbamato)platinium (IV) |  |  |  |  | 
26 | 6 µM and 16.6 µM | 1.4 µM and 3.2 µM | 2.1 µM and 2 µM | 1.3 µM and 3.5 µM | 0.42 µM and 0.8 µM | 3 µM and 1.9 µM | 1.1 µM and 0.57 µM | trans-a-ammine-b,d-dichloro-f-(cyclohexylamine)-c,e-dihydroxoplatinium (IV) |  |  |  |  | 

Row | Substance | IC50 (SK-OV-3) | IC50 (41M [1]) | IC50 (CH1 [2]) | IC50 (41M [3]) | IC50 (A2780 [5]) | IC50 (A2780 [6]) | IC50 (CH1 [7]) | LD50 [4] | ED90 (Mus musculus) | RF (A2780 [8]) | RF (CH1 [9]) | RF (41M [10])
27 | AMMONIO(DICHLORO)PLATINUM(CYCLOHEXYL)AMMONIUM [listing 1 of 2 here] | 2.1 µM and 7.2 µM | 0.28 µM and 1.5 µM | 0.38 µM and 3.3 µM | 0.26 µM and 1.7 µM |  |  |  | 17.5 mg/kg and 35 mg/kg |  |  |  | 
28 | AMMONIO(DICHLORO)[DI(METHYLCARBONYLOXY)]PLATINUM(CYCLOHEXYL)AMMONIUM [listing 1 of 2 here] | 4.8 µM | 1.2 µM | 1.5 µM | 1.3 µM | 0.3 µM | 3 µM | 1.1 µM | 35 mg/kg |  |  |  | 
29 | TRANSPLATIN | 255 µM | 70 µM | 68.5 µM | 57 µM | 32 µM | 260 µM | 30 µM | 32 mg/kg |  |  |  | 
30 | trans-Amminedichloro(N-methylcyclohexylamine)-platinium (II) [listing 1 of 2 here] | 3.9 µM | 0.48 µM | 1.1 µM | 0.78 µM | 0.46 µM | 3.6 µM | 0.38 µM | 71 mg/kg |  |  |  | 
31 | trans-Amminetetrachloro(pyridine)-platinium (IV) [listing 1 of 2 here] | 14.5 µM | 4.1 µM | 4.8 µM | 5.3 µM | 3.2 µM | 5.6 µM | 4.7 µM | > 100 mg/kg |  |  |  | 
32 | trans-a-Ammine-b,d-dichloro-c,e-dihydrooxy-f-(Morphiline)-platinium (IV) | 47 µM | 54 µM | 28.3 µM | 26 µM | 10.9 µM | 47 µM | 17.3 µM | 82 mg/kg |  |  |  | 
33 | trans-a-Ammine-b,d-dichloro-c,e-dihydrooxy-f-(cyclopentylamine)-platinium (IV) | 7 µM | 1.3 µM | 1.9 µM | 1.1 µM | 0.95 µM | 5.2 µM | 1.1 µM | 15 mg/kg |  |  |  | 
34 | trans-a-Ammine-b,d-dichloro-c,e-dihydroxo-f-(1,1,3,3-tetramethyl butylamine)-platinium (IV) | 1.8 µM | 1 µM | 0.55 µM | 0.48 µM | 0.4 µM | 2.2 µM | 0.36 µM | 29 mg/kg |  |  |  | 
35 | trans-a-Ammine-b,d-dichloro-c,e-dihydroxo-f-(N-methylcyclohexylamine)-platinium (IV) | 6.9 µM | 1.6 µM | 2.9 µM | 2.3 µM | 1.3 µM | 5 µM | 1.3 µM | 29 mg/kg |  |  |  | 
36 | trans-a-Ammine-b,d-dichloro-c,e-dihydroxo-f-(exo-2-aminonorbornane)-platinium (IV) | 4.4 µM | 1.5 µM | 1.7 µM | 1.4 µM | 0.25 µM | 3 µM | 1.4 µM | 17.5 mg/kg |  |  |  | 
37 | trans-a-Ammine-b,d-dichloro-c,e-dihydroxy-f-(benzylamine)-platinium (IV) | 8.2 µM | 1.3 µM | 1.9 µM | 1.3 µM | 1.1 µM | 4.2 µM | 1.1 µM | 71 mg/kg |  |  |  | 
38 | trans-a-ammine-b,d-dichloro-f-(2-propylamine)-c,e-dihydroxoplatinium (IV) | 9.2 µM and 30.5 µM | 4.6 µM and 9.2 µM | 5.5 µM and 4.9 µM | 3.2 µM and 3.9 µM | 0.54 µM and 0.99 µM | 4.7 µM and 7.2 µM | 2.4 µM and 1.4 µM | 18 mg/kg and 35 mg/kg |  |  |  | 
